Assay results reported in paper PMC6910256 (Journal of photochemistry and photobiology. A, Chemistry, 2019).
pIC50, pKd, pKi: −log10 of the molar value. Read-outs that look alike come from different tables or passages of the source.

Legend:
DUSP5 PD [1] = molecular target: T1, DUSP5 PD (Homo sapiens, UniProt Q16690); assay: DUSP5 phosphatase domain pNPP assay, IC50 from initial velocities; type: biochemical
T1 sequence (Q16690 178-319 limits assumed): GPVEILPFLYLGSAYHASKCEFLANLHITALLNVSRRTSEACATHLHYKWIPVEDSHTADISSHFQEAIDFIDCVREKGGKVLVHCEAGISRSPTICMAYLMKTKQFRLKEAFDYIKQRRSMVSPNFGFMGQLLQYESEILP
How it was run: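 Recombinant DUSP5 phosphatase domain in 100 mM Tris, 100 mM NaCl, 5 mM MgCl2, pH 7.5, without or with 1 mM DTT, using 5 mM pNPP (near Km). Compound was serially diluted and enzyme added from a 25 μM stock. After 0, 30 or 60 min dark incubation, A405 was read every 30 s for 10 min at 25°C. Blank-subtracted slopes were normalised to vehicle controls and fitted to equation 2. Three or four trials of triplicate wells.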

DUSP5 PD [2] = molecular target: T1, DUSP5 PD; assay: Spectral analysis of other xanthene dyes binding to DUSP5 PD protein; conditions: 4 μM compound, 4 μM protein
How it was run: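 Each test compound at 4 μM in assay buffer, without or with 1 mM DTT, in 2 mL quartz cuvettes. Absorbance was scanned at 1 nm intervals from 400 to 600 nm. DUSP5 PD was then added to a final 4 μM and the sample rescanned. Blanks were buffer with or without DTT, plus buffer with 4 μM protein. Spectra without protein were subtracted from spectra with protein to give difference spectra.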

GST-DUSP5 = molecular target: T2, GST-DUSP5 (Homo sapiens, UniProt Q16690); assay: Prestwick drug library pNPP enzyme assay screen; type: biochemical; conditions: 50 μM drug, 5 mM pNPP
T2 sequence (Q16690 178-319 limits assumed): T1 sequence (Q16690 178-319 limits assumed)

DUSP5 PD [3] = molecular target: T1, DUSP5 PD; assay: Reaction progress curve analysis of irreversible DUSP5 PD inactivation; type: biochemical
[4] = molecular target: T3, GST-DUSP5 (full length DUSP5, pERK substrate) (Homo sapiens, UniProt Q16690); assay: In vitro ERK dephosphorylation Western blot assay; type: biochemical; conditions: non-cell based western blot
T3 sequence (Q16690 1-384): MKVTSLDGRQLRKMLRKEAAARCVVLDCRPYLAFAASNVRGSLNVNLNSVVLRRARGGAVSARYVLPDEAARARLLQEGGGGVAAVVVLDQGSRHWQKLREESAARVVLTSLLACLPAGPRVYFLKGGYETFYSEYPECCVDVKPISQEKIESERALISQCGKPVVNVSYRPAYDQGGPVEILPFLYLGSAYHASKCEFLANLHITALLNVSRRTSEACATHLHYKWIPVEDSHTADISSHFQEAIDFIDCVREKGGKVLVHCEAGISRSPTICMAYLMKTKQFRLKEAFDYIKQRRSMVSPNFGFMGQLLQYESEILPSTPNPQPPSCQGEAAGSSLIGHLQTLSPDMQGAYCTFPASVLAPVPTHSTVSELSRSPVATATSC

Nephelometry = type: physicochemical; conditions: assay buffer pH 7.5 without vs with 1 mM DTT
How it was run: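 Aggregation was tested in 96-well plates using substrate-free assay buffer at pH 7.5, without or with 1 mM DTT. Serially diluted compound was added to give final concentrations of 1–100 μM or 1–300 μM, depending on compound.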

DUSP5 PD [5] = molecular target: T1, DUSP5 PD; assay: Steady-state competitive inhibition kinetics; type: biochemical; conditions: vs pNPP
How it was run: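 Initial DUSP5 PD velocities were measured across 3–81 mM pNPP and 0–30 μM test compound, in assay buffer with 1 mM DTT. The data were fitted globally to a steady-state competitive inhibition model (equation 5), giving Vmax, Km and Ki ± SE.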

DUSP5 PD [6] = molecular target: T1, DUSP5 PD; assay: Incandescent bulb kinetic studies, noncompetitive inhibition models; type: biochemical
How it was run: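 DUSP5 PD (final 1 μM) in 100 mM Tris pH 7.5, 100 mM NaCl, 5 mM MgCl2, 1 mM DTT, precooled to 4°C. Incubated in glass tubes with test compound (1 mM aqueous stock, light-protected), either light-limited or under incandescent illumination. Substrate was 3, 9 or 27 mM pNPP, with pNPP-only background subtraction. Initial velocities came from linear fits of p-nitrophenolate (ε 18,000). Fits were global noncompetitive models: a single Ki (equation 6), or slope Kis and intercept Kii (equation 7).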

DUSP5 PD [7] = molecular target: T1, DUSP5 PD; assay: Binding of rose bengal to DUSP5 PD by UV-Vis spectral titration; conditions: read-out: Kd for binding to DUSP5; as printed in abstract/highlights
How it was run: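 Final protein was 0, 1.0, 2.0 and 3.0 μM with 1.08 μM compound, or 0–2.5 μM in 0.5 μM steps with 3.25 or 6.5 μM compound. Absorbance differences were fitted hyperbolically (equation 8) against total protein to obtain Absmax. Fractional absorbance was plotted versus total protein.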

DUSP5 PD [8] = molecular target: T1, DUSP5 PD; assay: LED illumination kinetic studies; type: biochemical; conditions: 555 nm LED, 30 min, 825 lux
How it was run: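 Samples of 4 mL containing 1 μM DUSP5 PD and 0, 1, 2 or 3.5 μM test compound were prepared at 20°C under <1 lux. They were then treated for 30 min, illuminated or light-shielded. Aliquots of 190 μL were started with pNPP (final 0, 3, 9, 27 mM), four replicates each, plated under <1 lux. A405 was read every 30 s for 10 min at 25°C. Initial velocities were globally fitted to the noncompetitive models (equations 6, 7).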

DUSP5 PD [9] = molecular target: T1, DUSP5 PD; assay: Headspace gas sparging kinetic studies; type: biochemical; conditions: 1 μM rose bengal, illuminated 15 min
How it was run: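 Borosilicate tubes held 4 mL assay buffer with 1 μM DUSP5 PD, without or with 1 μM test compound. They were prepared shielded from light, stoppered and kept on ice. Ultrapure air, nitrogen or oxygen was passed through the headspace at 2.5 L/min by needle. Controls: enzyme without compound under room air. After illumination, pNPP hydrolysis was read at 405 nm every 30 s for 10 min at 25°C in 96-well plates, background-subtracted and converted to p-nitrophenolate.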

[10] = with 1 mM DTT, summary of data sets (Table 2)
[11] = without DTT, summary of data sets (Table 2)
[12] = without DTT, fit of kobs replot to equation 4 (Fig. 5c/6c)

O=C1OC2(c3ccc(O)cc3Oc3cc(O)ccc32)c2ccccc21 [Fluorescein]
pIC50 (DUSP5 PD [1]): < 3.52
pIC50 (DUSP5 PD [1]; IC50 against DUSP5 PD activity, with 1 mM DTT, 30 min incubation, mean ± SD): < 3.52
pIC50 (DUSP5 PD [1]; IC50 against DUSP5 PD activity, with 1 mM DTT, 60 min incubation, mean ± SD): < 3.52
pIC50 (DUSP5 PD [1]; IC50 against DUSP5 PD activity, without DTT, 30 min incubation, mean ± SD): < 3.52
pIC50 (DUSP5 PD [1]; IC50 against DUSP5 PD activity, without DTT, 60 min incubation, mean ± SD): < 3.52
inhibition of DUSP5 PD activity (DUSP5 PD [1]; concentrations up to 300 μM): did not inhibit
spectral shift upon addition of DUSP5 PD protein (DUSP5 PD [2]; with 1 mM DTT): no spectral differences
spectral shift upon addition of DUSP5 PD protein (DUSP5 PD [2]; without DTT): no spectral differences

COc1cc(NC(C)CCCN)c2ncccc2c1 (centres unmarked) [Primaquine diphosphate]
inhibitory activity with DUSP5 in library screen (GST-DUSP5): showed inhibitory activity

CN(C)[C@@H]1C(O)=C(C(=O)NCNCCCC[C@H](N)C(=O)O)C(=O)[C@@]2(O)C(O)=C3C(=O)c4c(O)cccc4[C@@](C)(O)[C@H]3C[C@@H]12 [Lymecycline]
inhibitory activity with DUSP5 in library screen (GST-DUSP5): showed inhibitory activity

Cyanocobalamin
inhibitory activity with DUSP5 in library screen (GST-DUSP5): showed inhibitory activity

O=C1OC2(c3cc(Br)c(O)cc3Oc3cc(O)c(Br)cc32)c2ccccc21 [2’,7’-dibromofluorescein]
Inhibitor mechanism (irreversible inactivation) (DUSP5 PD [3]; with 1 mM DTT): single-step
kinact/KI (DUSP5 PD [3]; [10]): 0.84 ± 0.07 M⁻¹ s⁻¹
Inhibitor mechanism (irreversible inactivation) (DUSP5 PD [3]; without DTT): single-step
kinact/KI (DUSP5 PD [3]; [11]): 2.40 ± 0.48 M⁻¹ s⁻¹
spectral shift upon addition of DUSP5 PD protein (DUSP5 PD [2]; with 1 mM DTT): shifted slightly
spectral shift upon addition of DUSP5 PD protein (DUSP5 PD [2]; without DTT): shifted slightly

O=C([O-])c1ccccc1-c1c2cc(Br)c(=O)cc-2oc2[c]([Hg+])c([O-])c(Br)cc12.[Na+].[Na+].[OH-] [Merbromin, 2’,7’-dibromo-5’-[hydroxy-mercurio]-fluorescein]
rank in secondary assay of pERK dephosphorylation among 8 screen hits [4]: most potent inhibitor
Inhibitor mechanism (irreversible inactivation) (DUSP5 PD [3]; with 1 mM DTT): single-step
kinact/KI (slope of linear fit) (DUSP5 PD [3]; with 1 mM DTT, fit shown in Fig. 5c/6c): 6.0 M⁻¹ s⁻¹
kinact/KI (DUSP5 PD [3]; [10]): 6.22 ± 0.74 M⁻¹ s⁻¹
kinact/KI (slope from the data fit) (DUSP5 PD [3]; with DTT, Fig. 5c): 6.0 M⁻¹
fold decrease of kinact/KI in the presence of DTT (DUSP5 PD [3]; with vs without DTT): 7.6 fold
Inhibitor mechanism (irreversible inactivation) (DUSP5 PD [3]; without DTT): two-step
pKi (DUSP5 PD [3]; [12]): 4.48
kinact (DUSP5 PD [3]; [12]): 0.0014 s⁻¹
kinact/KI (DUSP5 PD [3]; without DTT, fit shown in Fig. 5c/6c): 42.4 M⁻¹ s⁻¹
kinact/KI (DUSP5 PD [3]; [11]): 47.08 ± 4.66 M⁻¹ s⁻¹
kinact/KI (DUSP5 PD [3]; without DTT, summary of data sets (Table 2), listed as merbromin): 47 M⁻¹ s⁻¹
spectral shift upon addition of DUSP5 PD protein (DUSP5 PD [2]; with 1 mM DTT): blunted
spectral shift upon addition of DUSP5 PD protein (DUSP5 PD [2]; without DTT): largest spectral shift
effect of DTT addition on compound aggregation (Nephelometry): little effect
inhibitory activity with DUSP5 in library screen (GST-DUSP5): showed inhibitory activity

CN1CCC2(C)c3cc(O)ccc3N(C)C12.O=C(O)/C=C/C(=O)O (centres unmarked) [Eseroline fumarate salt]
inhibitory activity with DUSP5 in library screen (GST-DUSP5): showed inhibitory activity

O=C1OC2(c3ccccc31)c1cc(I)c(O)c(I)c1Oc1c2cc(I)c(O)c1I [Erythrosin B, 2’,4’,5’,7’-tetraiodofluorescein]
fold less effective than merbromin (time-dependent inhibition) (DUSP5 PD [3]; absence of DTT): roughly 10 fold
Inhibitor mechanism (irreversible inactivation) (DUSP5 PD [3]; with 1 mM DTT): single-step
kinact/KI (DUSP5 PD [3]; [10]): 4.13 ± 0.13 M⁻¹ s⁻¹
Inhibitor mechanism (irreversible inactivation) (DUSP5 PD [3]; without DTT): single-step
kinact/KI (DUSP5 PD [3]; [11]): 4.65 ± 0.71 M⁻¹ s⁻¹
steady-state inhibition mechanism (DUSP5 PD [5]): competitive inhibitor
spectral shift upon addition of DUSP5 PD protein (DUSP5 PD [2]; with 1 mM DTT): not diminished
spectral shift upon addition of DUSP5 PD protein (DUSP5 PD [2]; without DTT): spectrally shifted

Anthracin
inhibitory activity with DUSP5 in library screen (GST-DUSP5): showed inhibitory activity

N[C@@H](Cc1ccc(O)c(O)c1)C(=O)O [Levodopa]
inhibitory activity with DUSP5 in library screen (GST-DUSP5): showed inhibitory activity

CC[N+](C)(CC)CCC[n+]1c(-c2ccccc2)c2cc(N)ccc2c2ccc(N)cc21.[I-].[I-] [Propidium iodide]
inhibitory activity with DUSP5 in library screen (GST-DUSP5): showed inhibitory activity

O=C1OC2(c3cc(Cl)c(O)cc3Oc3cc(O)c(Cl)cc32)c2ccccc21 [2’,7’-dichlorofluorescein]
Inhibitor mechanism (irreversible inactivation) (DUSP5 PD [3]; with 1 mM DTT): single-step
kinact/KI (DUSP5 PD [3]; [10]): 0.14 ± 0.02 M⁻¹ s⁻¹
Inhibitor mechanism (irreversible inactivation) (DUSP5 PD [3]; without DTT): single-step
kinact/KI (DUSP5 PD [3]; [11]): 0.41 ± 0.06 M⁻¹ s⁻¹
spectral shift upon addition of DUSP5 PD protein (DUSP5 PD [2]; with 1 mM DTT): no spectral differences
spectral shift upon addition of DUSP5 PD protein (DUSP5 PD [2]; without DTT): no spectral differences

O=C(O)c1c(Cl)c(Cl)c(Cl)c(Cl)c1-c1c2cc(I)c(=O)c(I)c-2oc2c(I)c(O)c(I)cc12 [Rose Bengal, 4,5,6,7-tetrachloro-2’,4’,5’,7’-tetraiodofluorescein]
Kii, intercept inhibition constant (two Ki noncompetitive model, equation 7) (DUSP5 PD [6]; 15 min dark incubation): 2.25 ± 0.10 µM
Kii, intercept inhibition constant (two Ki noncompetitive model, equation 7) (DUSP5 PD [6]; 15 min light exposure): 0.55 ± 0.02 µM
steady-state inhibition mechanism (DUSP5 PD [6]; vs pNPP): noncompetitive inhibitor
pKd (DUSP5 PD [7]): 6.16
Ki of LED-illuminated samples relative to samples incubated in the dark (DUSP5 PD [8]): about half
DUSP5 PD enzyme activity, oxygen-gassed vs other conditions (DUSP5 PD [9]): significantly lower activities
DUSP5 PD enzyme velocity, nitrogen-gassed vs compressed air or oxygen (DUSP5 PD [9]): significantly higher velocities

O.O=C1C(O)=C(O)C(=O)C(O)=C1O [Tetrahydroxy 1,4-quinone monohydrate]
inhibitory activity with DUSP5 in library screen (GST-DUSP5): showed inhibitory activity
